Measured values taken from ChEMBL document CHEMBL3808334, “Synthesis and in vitro evaluation of novel triazine analogues as anticancer agents and their interaction studies with bovine serum albumin” (Eur J Med Chem, 2016).

Experiments:
[1] = Growth inhibition of human RXF393 cells assessed as cell growth at 10^-4 M incubated for 48 hrs by sulforhodamine B assay; format: functional; conditions: RXF 393, 48 h, read-out: Activity
SK-MEL-2 = test: Growth inhibition of human SK-MEL-2 cells incubated for 48 hrs by sulforhodamine B assay; format: functional; conditions: SK-MEL-2, 48 h
In short: (§1)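 Cells were plated at 5,000–40,000 per well according to doubling time and preincubated 24 h at 37 °C in 5% CO2; time-zero plates were then TCA-fixed. Five concentrations (10-fold or ½-log dilutions, DMSO stock) were incubated 48 h. Cells were TCA-fixed, stained with 0.4% SRB and read at 515 nm. GI50 was taken where [(Ti−Tz)/(C−Tz)]×100 = 50.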

A498 = test: Growth inhibition of human A498 cells incubated for 48 hrs by sulforhodamine B assay; format: functional; conditions: A498, 48 h
In short: (§2)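 Five-dose assay: five concentrations from 10-fold or ½-log serial dilutions. Cells are plated at 5,000–40,000 per well according to doubling time, grown 24 h, then exposed 48 h at 37 °C, 5% CO₂. Fixed with cold 50% TCA (final addition) for 60 min at 4 °C and stained with 0.4% SRB in 1% acetic acid. Bound dye is solubilized in 10 mM Tris base and read at 515 nm. GI₅₀ is where [(Ti−Tz)/(C−Tz)]×100 = 50, with a time-zero plate as Tz.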

[2] = Growth inhibition of human TK10 cells incubated for 48 hrs by sulforhodamine B assay; format: functional; conditions: TK-10, 48 h; in short: as §1
MDA-MB-231 [3] = test: Growth inhibition of human MDA-MB-231 cells assessed as cell growth at 10^-8 M incubated for 48 hrs by sulforhodamine B assay; format: functional; conditions: MDA-MB-231, 48 h, read-out: Activity
T47D = test: Growth inhibition of human T47D cells assessed as cell growth at 10^-8 M incubated for 48 hrs by sulforhodamine B assay; format: functional; conditions: read-out: Activity
K562 = test: Growth inhibition of human K562 cells assessed as cell growth at 10^-7 M incubated for 48 hrs by sulforhodamine B assay; format: functional; conditions: K562, 48 h, read-out: Activity
[4] = Growth inhibition of human SW620 cells assessed as cell growth at 10^-7 M incubated for 48 hrs by sulforhodamine B assay; format: functional; conditions: SW-620, 48 h, read-out: Activity
[5] = Growth inhibition of human OVCAR5 cells assessed as cell growth at 10^-4 M incubated for 48 hrs by sulforhodamine B assay; format: functional; conditions: OVCAR-5, 48 h, read-out: Activity
[6] = Growth inhibition of human SKOV3 cells assessed as cell growth at 10^-4 M incubated for 48 hrs by sulforhodamine B assay; format: functional; conditions: SK-OV-3, 48 h, read-out: Activity
ACHN = test: Growth inhibition of human ACHN cells assessed as cell growth at 10 uM incubated for 48 hrs by sulforhodamine B assay; format: functional; conditions: read-out: Activity
In short: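 One-dose screen at 10 µM final. Cells are plated at 5,000–40,000 per well according to doubling time and preincubated 24 h at 37 °C, 5% CO₂. Compound (DMSO stock diluted in medium with 50 µg/ml gentamicin) is then added for 48 h. Growth percent is read by sulforhodamine B staining, absorbance at 515 nm.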

MCF7 = test: Growth inhibition of human MCF7 cells assessed as cell growth at 10 uM incubated for 48 hrs by sulforhodamine B assay; format: functional; conditions: MCF7, 48 h, read-out: Activity
SR = test: Growth inhibition of human SR cells assessed as cell growth at 10^-8 M incubated for 48 hrs by sulforhodamine B assay; format: functional; conditions: read-out: Activity
[7] = Growth inhibition of human TK10 cells assessed as cell growth at 10^-7 M incubated for 48 hrs by sulforhodamine B assay; format: functional; conditions: TK-10, 48 h, read-out: Activity
MDA-MB-231 [8] = test: Growth inhibition of human MDA-MB-231 cells assessed as cell growth at 10^-6 M incubated for 48 hrs by sulforhodamine B assay; format: functional; conditions: MDA-MB-231, 48 h, read-out: Activity
[9] = Growth inhibition of human BT549 cells assessed as cell growth at 10^-6 M incubated for 48 hrs by sulforhodamine B assay; format: functional; conditions: BT-549, 48 h, read-out: Activity; in short: as §2
MDA-MB-468 [10] = test: Growth inhibition of human MDA-MB-468 cells assessed as cell growth at 10^-6 M incubated for 48 hrs by sulforhodamine B assay; format: functional; conditions: MDA-MB-468, 48 h, read-out: Activity
A549 = test: Growth inhibition of human A549/ATCC cells assessed as cell growth at 10^-5 M incubated for 48 hrs by sulforhodamine B assay; format: functional; conditions: A549, 48 h, read-out: Activity; in short: as §2
M14 = test: Growth inhibition of human M14 cells assessed as cell growth at 10^-5 M incubated for 48 hrs by sulforhodamine B assay; format: functional; conditions: M14, 48 h, read-out: Activity
[11] = Growth inhibition of human UACC62 cells assessed as cell growth at 10^-5 M incubated for 48 hrs by sulforhodamine B assay; format: functional; conditions: UACC-62, 48 h, read-out: Activity
[12] = Growth inhibition of human OVCAR3 cells assessed as cell growth at 10^-5 M incubated for 48 hrs by sulforhodamine B assay; format: functional; conditions: OVCAR-3, 48 h, read-out: Activity
NCI-H522 = test: Growth inhibition of human NCI-H522 cells assessed as cell growth at 10 uM incubated for 48 hrs by sulforhodamine B assay; format: functional; conditions: NCI-H522, 48 h, read-out: Activity
[13] = Growth inhibition of human HCT116 cells assessed as cell growth at 10 uM incubated for 48 hrs by sulforhodamine B assay; format: functional; conditions: HCT-116, 48 h, read-out: Activity
In short: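 Primary screen at one dose (10 µM) across 60 human cancer cell lines. Readout was growth percent relative to untreated control and time-zero.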

MDA-MB-468 [14] = test: Growth inhibition of human MDA-MB-468 cells incubated for 48 hrs by sulforhodamine B assay; format: functional; conditions: MDA-MB-468, 48 h; in short: as §1
Albumin = Albumin (Bos taurus, UniProt P02769); test: Binding affinity to bovine serum albumin assessed as isoemissive point up to 20 uM by fluorescence spectroscopic analysis relative to control; format: ADME; conditions: cattle, isolated protein
In short: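 Fluorescence titration of 10 µM BSA in 0.1 M phosphate buffer pH 7.4 with compound at 0–20 µM, diluted from DMSO stocks. Excitation 280 nm, slit 10 nm, 1 cm quartz cell, 300 K. Changes in the 350 nm Trp emission, new bands near 370–373 nm and isoemissive points are read against BSA alone.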

[15] = read-out: LC50 (the source's name)
[16] = read-out: pLC50 (the source's name) (converted)

Albumin, sequence (P02769 whole entry): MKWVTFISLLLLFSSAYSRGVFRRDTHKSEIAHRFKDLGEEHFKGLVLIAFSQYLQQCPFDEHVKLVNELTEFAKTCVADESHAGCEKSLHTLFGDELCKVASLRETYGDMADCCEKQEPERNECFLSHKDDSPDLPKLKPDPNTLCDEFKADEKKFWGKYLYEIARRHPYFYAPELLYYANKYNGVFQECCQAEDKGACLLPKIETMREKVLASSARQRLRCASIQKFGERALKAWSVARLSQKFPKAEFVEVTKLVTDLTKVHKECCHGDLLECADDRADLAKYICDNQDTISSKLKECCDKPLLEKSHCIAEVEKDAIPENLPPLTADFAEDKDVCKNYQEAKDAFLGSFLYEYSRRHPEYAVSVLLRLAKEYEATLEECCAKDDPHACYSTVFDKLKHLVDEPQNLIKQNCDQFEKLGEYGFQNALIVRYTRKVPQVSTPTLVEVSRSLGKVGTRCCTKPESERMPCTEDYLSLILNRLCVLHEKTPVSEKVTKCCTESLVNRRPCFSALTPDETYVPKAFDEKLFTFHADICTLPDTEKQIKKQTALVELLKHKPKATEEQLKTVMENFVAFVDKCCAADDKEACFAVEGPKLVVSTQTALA

`c1ccc(-c2nc(Nc3ccc(-c4nc5ccccc5[nH]4)cc3)nc(N3CCOCC3)n2)cc1` showed a growth at 100 µM [1] of -61%, a GI50 (SK-MEL-2; read-out: GI50) of 1.97 µM and a CC50 (SK-MEL-2; [15]) of 6.55 µM. The TGI (SK-MEL-2; read-out: TGI) was 3.59 µM, the GI50 (SK-MEL-2; read-out: pGI50 (converted)) was 1.95 µM and the CC50 (SK-MEL-2; [16]) was 6.61 µM. For the same compound, the TGI (SK-MEL-2; read-out: pTGI (converted)) was 3.63 µM, the GI50 (A498; read-out: GI50) was 1.09 µM and the CC50 (A498; [15]) was 6.31 µM. For the same compound, the TGI (A498; read-out: TGI) was 2.62 µM, the GI50 (A498; read-out: pGI50 (converted)) was 1.1 µM and the CC50 (A498; [16]) was 6.31 µM. The TGI (A498; read-out: pTGI (converted)) was 2.63 µM, the GI50 ([2]; read-out: GI50) was 2.15 µM and the CC50 [2, 15] was 6.58 µM. For the same compound, the TGI ([2]; read-out: TGI) was 3.76 µM, the GI50 ([2]; read-out: pGI50 (converted)) was 2.14 µM and the CC50 [2, 16] was 6.61 µM. The TGI ([2]; read-out: pTGI (converted)) was 3.8 µM, the growth at 0.01 µM (MDA-MB-231 [3]) was 97% and the growth at 0.01 µM (T47D) was 103%. It also gave a growth at 0.1 µM (K562) of 96%, a growth at 0.1 µM [4] of 92% and a growth at 100 µM [5] of -75%. For the same compound, the growth at 100 µM [6] was -100%, the growth at 10 µM (ACHN) was -58.9% and the growth at 10 µM (MCF7) was -76.2%. For the same compound, the growth at 0.01 µM (SR) was 100%, the growth at 0.1 µM [7] was 106% and the growth at 1 µM (MDA-MB-231 [8]) was 63%. It also gave a growth at 1 µM [9] of 100%, a growth at 1 µM (MDA-MB-468 [10]) of 102% and a growth at 10 µM (A549) of -63%. It also gave a growth at 10 µM (M14) of -80%, a growth at 10 µM [11] of -71% and a growth at 10 µM [12] of -90%. For the same compound, the growth at 10 µM (NCI-H522) was -68.2%, the growth at 10 µM [13] was -81.5% and the GI50 (MDA-MB-468 [14]; read-out: GI50) was 2.13 µM. The CC50 (MDA-MB-468 [14]; [15]) was 9.03 µM, the TGI (MDA-MB-468 [14]; read-out: TGI) was 4.39 µM and the GI50 (MDA-MB-468 [14]; read-out: pGI50 (converted)) was 2.14 µM. It also gave a CC50 (MDA-MB-468 [14]; [16]) of 9.12 µM, a TGI (MDA-MB-468 [14]; read-out: pTGI (converted)) of 4.37 µM and an Activity (Albumin) of 357 nm.

Work on `Fc1ccc(-c2nc(Nc3ccc(-c4nc5ccccc5[nH]4)cc3)nc(N3CCOCC3)n2)cc1` yielded a growth at 100 µM [1] of -35%, a GI50 (SK-MEL-2; read-out: GI50) of 2.33 µM and a CC50 (SK-MEL-2; [15]) greater than 100 µM. It also gave a TGI (SK-MEL-2; read-out: TGI) of 5.49 µM, a GI50 (SK-MEL-2; read-out: pGI50 (converted)) of 2.34 µM and a CC50 (SK-MEL-2; [16]) greater than 100 µM. For the same compound, the TGI (SK-MEL-2; read-out: pTGI (converted)) was 5.5 µM, the GI50 (A498; read-out: GI50) was 1.52 µM and the CC50 (A498; [15]) was 8.42 µM. The TGI (A498; read-out: TGI) was 3.57 µM, the GI50 (A498; read-out: pGI50 (converted)) was 1.51 µM and the CC50 (A498; [16]) was 8.51 µM. For the same compound, the TGI (A498; read-out: pTGI (converted)) was 3.55 µM, the GI50 ([2]; read-out: GI50) was 2.91 µM and the CC50 [2, 15] was greater than 100 µM. For the same compound, the TGI ([2]; read-out: TGI) was 8.54 µM, the GI50 ([2]; read-out: pGI50 (converted)) was 2.88 µM and the CC50 [2, 16] was greater than 100 µM. For the same compound, the TGI ([2]; read-out: pTGI (converted)) was 8.51 µM, the growth at 0.01 µM (MDA-MB-231 [3]) was 92% and the growth at 0.01 µM (T47D) was 101%. It also gave a growth at 0.1 µM (K562) of 101%, a growth at 0.1 µM [4] of 100% and a growth at 100 µM [5] of -31%. It also gave a growth at 100 µM [6] of -49%, a growth at 10 µM (ACHN) of 9% and a growth at 10 µM (MCF7) of -44.3%. For the same compound, the growth at 0.01 µM (SR) was 108%, the growth at 0.1 µM [7] was 88% and the growth at 1 µM (MDA-MB-231 [8]) was 73%. The growth at 1 µM [9] was 83%, the growth at 1 µM (MDA-MB-468 [10]) was 106% and the growth at 10 µM (A549) was 3%. It also gave a growth at 10 µM (M14) of -62%, a growth at 10 µM [11] of -70% and a growth at 10 µM [12] of -61%. For the same compound, the growth at 10 µM (NCI-H522) was 11.9%, the growth at 10 µM [13] was 4.8% and the GI50 (MDA-MB-468 [14]; read-out: GI50) was 2.92 µM. The CC50 (MDA-MB-468 [14]; [15]) was greater than 100 µM, the TGI (MDA-MB-468 [14]; read-out: TGI) was 7.65 µM and the GI50 (MDA-MB-468 [14]; read-out: pGI50 (converted)) was 2.95 µM. For the same compound, the CC50 (MDA-MB-468 [14]; [16]) was greater than 100 µM, the TGI (MDA-MB-468 [14]; read-out: pTGI (converted)) was 7.59 µM and the Activity (Albumin) was 341 nm.
